Assays:
[1] = Cytotoxicity against human HepG2.2.15 cells after 72 hrs by MTT assay; assay type: functional, cell-based; details: HepG2 2.2.15, 72 h
Procedure, shortened: (§1)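 Cells were exposed to serial dilutions of compound from 1.00 to 100 μg/mL for 72 h. MTT (400 μg/mL) was then added for 4 h, replaced with DMSO, and absorbance was read at 540 nm. Cantharidin was the positive control.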

[2] = test system: Hepatitis B virus; experiment: Antiviral activity against Hepatitis B virus infected human HepG2.2.15 cells assessed as inhibition of HBsAg secretion measured after 96 hrs by ELISA; assay type: functional; details: HepG2.2.15, 96 h
Procedure, shortened: (§2)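 HepG2.2.15 cells, stably transfected with the HBV genome, were grown for 24 h in DMEM with 10% FBS, 100 μg/mL G418 and penicillin/streptomycin at 37 °C under 5% CO2. Compounds diluted in culture medium were then added for 96 h. HBeAg or HBsAg in the collected medium was measured by ELISA. Adefovir dipivoxil was the positive control. Data are mean ± SD, n = 3.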

[3] = Toxicity against human HepG2.2.15 cells infected with HBV after 72 hrs by MTT assay; assay type: cell-based, HepG2 2.2.15; procedure, shortened: as §1
[4] = test system: Hepatitis B virus; experiment: Antiviral activity against Hepatitis B virus infected human HepG2.2.15 cells assessed as inhibition of HBeAg secretion measured after 96 hrs by ELISA; assay type: functional; details: HepG2.2.15, 96 h; procedure, shortened: as §2
[5] = Cytotoxicity against human HCT116 cells measured after 72 hrs by MTT assay; assay type: functional, cell-based; details: HCT-116, 72 h; procedure, shortened: as §1
[6] = Cytotoxicity against human BGC823 cells measured after 72 hrs by MTT assay; assay type: functional, cell-based; details: BGC-823, 72 h; procedure, shortened: as §1
[7] = Selectivity index, ratio of CC50 for human HepG2.2.15 cells to IC50 for inhibition of HBeAg secretion in Hepatitis B virus infected human HepG2.2.15 cells; assay type: functional
Procedure, shortened: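 SI is CC50 in HepG2.2.15 cells divided by IC50 for HBeAg inhibition, the latter measured by ELISA of medium after 96 h of compound treatment. Values are from triplicate determinations.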

For `C[C@@]12C(=O)N(CCCCN3C(=O)[C@@]4(C)[C@@H]5CC[C@@H](O5)[C@@]4(C)C3=O)C(=O)[C@]1(C)[C@H]1CC[C@@H]2O1`, which IC50 [1] is on record?
Its IC50 is over 10 µM.

And the IC50 [2]?
The IC50 was over 110 µM.

And the CC50 at 72 h [3]?
Its CC50 at 72 h is over 220 µM.

What about the IC50 [4] of the same compound?
Its IC50 is 19 µM.

What about the IC50 [5] of the same compound?
Its IC50 is over 10 µM.

What about the IC50 [6] of the same compound?
Its IC50 is over 10 µM.

For `C[C@@]12C(=O)N(CCO)C(=O)[C@]1(CO)[C@H]1CC[C@@H]2O1`, which IC50 [1] is on record?
The IC50 was over 10 µM.

And the IC50 [5]?
The IC50 was over 10 µM.

What about the IC50 [6] of the same compound?
The IC50 was over 10 µM.

With `C[C@@]12C(=O)N(CCc3ccc(O)cc3)C(=O)[C@]1(C)[C@H]1CC[C@@H]2O1` as the compound, how does the IC50 [1] read?
The IC50 was over 10 µM.

And the IC50 [2]?
The IC50 was over 160 µM.

What about the CC50 at 72 h [3] of the same compound?
Its CC50 at 72 h is over 320 µM.

And the IC50 [4]?
The IC50 was 58 µM.

And the IC50 [5]?
Its IC50 is over 10 µM.

What about the IC50 [6] of the same compound?
The IC50 was over 10 µM.

For `C[C@]12C(=O)N(CC(N)=O)C(=O)[C@H]1[C@@H]1CC[C@H]2O1`, which IC50 [1] is on record?
Its IC50 is over 10 µM.

And the IC50 [5]?
Its IC50 is over 10 µM.

And the IC50 [6]?
The IC50 was over 10 µM.

Which results are given for `C[C@@]12C(=O)NC(=O)[C@]1(CO)[C@H]1CC[C@@H]2O1`?
IC50 [1]: > 10 µM; IC50 [5]: > 10 µM; IC50 [6]: > 10 µM

Which IC50 [1] does the source give for `C[C@@]12C(=O)N(CCCO)C(=O)[C@]1(C)[C@H]1CC[C@@H]2O1` here?
The IC50 was over 10 µM.

And the IC50 [5]?
Its IC50 is over 10 µM.

And the IC50 [6]?
Its IC50 is over 10 µM.

Which IC50 [1] does the source give for `CNC(=O)CCCN1C(=O)[C@@]2(C)[C@@H]3CC[C@@H](O3)[C@@]2(C)C1=O` here?
The IC50 was over 10 µM.

And the IC50 [5]?
The IC50 was over 10 µM.

What about the IC50 [6] of the same compound?
Its IC50 is over 10 µM.

Which results are given for `C[C@]12C(=O)N(CCCO)C(=O)[C@H]1[C@@H]1CC[C@H]2O1`?
IC50 [1]: > 10 µM; IC50 [5]: > 10 µM; IC50 [6]: > 10 µM

What does the source list for `C[C@@]12C(=O)N(CCC(N)=O)C(=O)[C@]1(C)[C@H]1CC[C@@H]2O1`?
IC50 [1]: > 10 µM; IC50 [5]: > 10 µM; IC50 [6]: > 10 µM

For `C[C@@]12C(=O)N(CCCN3C(=O)[C@@]4(C)[C@@H]5CC[C@@H](O5)[C@@]4(C)C3=O)C(=O)[C@]1(C)[C@H]1CC[C@@H]2O1`, which IC50 [1] is on record?
Its IC50 is over 10 µM.

What about the IC50 [5] of the same compound?
Its IC50 is over 10 µM.

And the IC50 [6]?
Its IC50 is over 10 µM.

Which IC50 [2] does the source give for `CC(C)(C)C(=O)OCOP(=O)(COCCn1cnc2c(N)ncnc21)OCOC(=O)C(C)(C)C` [ADEFOVIR DIPIVOXIL] here?
Its IC50 is 270 µM.

What about the CC50 at 72 h [3] of the same compound?
Its CC50 at 72 h is over 400 µM.

And the IC50 [4]?
Its IC50 is 290 µM.

What does the source list for `CNC(=O)CCCN1C(=O)[C@H]2[C@@H]3CC[C@@H](O3)[C@@]2(C)C1=O`?
IC50 [1]: > 10 µM; IC50 [5]: > 10 µM; IC50 [6]: > 10 µM

Which IC50 [1] does the source give for `CC(=O)CN1C(=O)[C@@]2(C)[C@@H]3CC[C@@H](O3)[C@@]2(C)C1=O` here?
The IC50 was over 10 µM.

And the IC50 [5]?
Its IC50 is over 10 µM.

And the IC50 [6]?
The IC50 was over 10 µM.

Which results are given for `C[C@@]12C(=O)N(CC(N)=O)C(=O)[C@]1(C)[C@H]1CC[C@@H]2O1`?
IC50 [1]: > 10 µM; IC50 [5]: > 10 µM; IC50 [6]: > 10 µM

Which results are given for `C[C@@]12C(=O)NC(=O)[C@]1(C)[C@H]1CC[C@@H]2O1`?
IC50 [1]: > 10 µM; IC50 [2]: > 260 µM; Ratio CC50/IC50 [7]: 6.7; CC50 at 72 h [3]: 280 µM; IC50 [4]: 42 µM; IC50 [5]: > 10 µM; IC50 [6]: > 10 µM

With `CN1C(=O)[C@@]2(C)[C@@H]3CC[C@@H](O3)[C@@]2(CO)C1=O` as the compound, how does the IC50 [1] read?
The IC50 was over 10 µM.

And the IC50 [5]?
Its IC50 is over 10 µM.

What about the IC50 [6] of the same compound?
The IC50 was over 10 µM.

Which results are given for `C[C@@]12C(=O)N(CCO)C(=O)[C@]1(C)[C@H]1CC[C@@H]2O1`?
IC50 [1]: > 10 µM; IC50 [2]: > 210 µM; CC50 at 72 h [3]: > 420 µM; IC50 [4]: 62 µM; IC50 [5]: > 10 µM; IC50 [6]: > 10 µM

What does the source list for `C[C@]12C(=O)NC(=O)[C@H]1[C@@H]1CC[C@H]2O1`?
IC50 [1]: > 10 µM; IC50 [5]: > 10 µM; IC50 [6]: > 10 µM

Which IC50 [1] does the source give for `C[C@@]12C(=O)N(CCCO)C(=O)[C@]1(CO)[C@H]1CC[C@@H]2O1` here?
Its IC50 is over 10 µM.

And the IC50 [5]?
The IC50 was over 10 µM.

And the IC50 [6]?
The IC50 was over 10 µM.
